Screening data deposited in PubChem by The Scripps Research Institute Molecular Screening Center.
Hits are enriched below; roughly 1% of the tested compounds scored in any of these assays.
LYPLA2 counter – LYPLA2 (human) inhibition in PME1 counter-screen; O95372; recombinant LYPLA2, FP-Rh probe fluorescence polarization; inhibition, % at 5.9 µM; hit rate 0.38% among 320,000; AID 2177;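 active = inhibition above the screen-wide mean plus 3 SD, limit set per campaign, cut at about 26% in these data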;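 note: 0% = LYPLA2 with DMSO and 100% = wells lacking LYPLA2 enzyme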
Target sequence (O95372 whole entry, looked up): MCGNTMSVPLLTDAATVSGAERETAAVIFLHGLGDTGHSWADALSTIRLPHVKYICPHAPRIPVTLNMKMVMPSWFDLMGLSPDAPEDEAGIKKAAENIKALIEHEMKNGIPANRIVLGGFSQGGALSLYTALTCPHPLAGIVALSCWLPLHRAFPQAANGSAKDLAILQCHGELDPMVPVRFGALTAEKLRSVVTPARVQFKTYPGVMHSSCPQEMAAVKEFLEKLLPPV
procasp3 activ – activates human procaspase-3; P42574; recombinant procaspase-3 D3A, Ac-DEVD-pNA absorbance 405 nm; activation, % at 8.5 µM; hit rate 0.11% among 330,000; AID 463141;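 active = activation above the mean of all tested compounds plus 3 SD, cut at about 21% in these data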;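 note: 0% = DMSO alone and 100% = DMSO wells spiked with extra 5 µM PC-3 D3A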
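System: Procaspase-3 D3A mutant. Medium: Zinc-free 300 mM NaCl, 50 mM HEPES, 0.01% Triton X-100. Schedule: 1 h preincubation plus 2 h reaction at 25 °C. Measured by: 405 nm absorbance of p-nitroaniline, reads at 0 and 120 min. Read-out: percent activation relative to control range.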
PME-1 primary – blocks human protein phosphatase methylesterase 1 | inhibition, % at 5.9 µM | recombinant PME-1, FP-Rh probe fluorescence polarization | AID 2130 | hit rate 0.53% among 320,000 | Q9Y570;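 active = inhibition above the campaign mean of all compounds plus 3 SD, cut at about 26% in these data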;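 note: competitive labeling of PME-1 active site by serine hydrolase directed probe; 0% = PME-1 with DMSO and 100% = wells lacking PME-1 enzyme; inhibitors block probe labeling so polarization falls and inhibition rises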
proCasp7 act – counter-screen for procaspase-3 activators: activators of human procaspase-7. P55210. recombinant procaspase-7, Ac-DEVD-pNA absorbance 405 nm; D23A/D198A/D206A triple mutant, cannot self-cleave; scale: DMSO 0, 5 µM enzyme 100. activation, % at 8.5 µM. hit rate 0.093% among 330,000;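 active = percent activation above the screen-wide mean plus 3 SD, cut at about 25% in these data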
Target sequence (P55210 whole entry D23A/D198A/D206A): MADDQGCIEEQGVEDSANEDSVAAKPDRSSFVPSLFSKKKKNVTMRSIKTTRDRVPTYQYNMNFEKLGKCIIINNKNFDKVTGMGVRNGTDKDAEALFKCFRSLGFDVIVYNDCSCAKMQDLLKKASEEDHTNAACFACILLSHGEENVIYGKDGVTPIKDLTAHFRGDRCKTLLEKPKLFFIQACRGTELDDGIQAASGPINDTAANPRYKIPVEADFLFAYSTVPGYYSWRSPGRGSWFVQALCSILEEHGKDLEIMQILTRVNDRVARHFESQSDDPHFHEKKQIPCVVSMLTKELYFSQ
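Test system: Procaspase-7 triple mutant (PC-7 D3A). Also added: Ac-DEVD-pNA substrate, 400 µM as added. Schedule: 1 h enzyme–compound preincubation and 2 h substrate reaction, both 25 °C. Signal: p-Nitroaniline absorbance at 405 nm, read at 0 and 120 min. Control set: low DMSO alone, high DMSO plus 5 µM PC-7.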
Fam108B inh – counter-screen for RBBP9 inhibitors: inhibitors of mouse Fam108B; inhibition, % at 9.51 µM; recombinant Fam108B, FP-Rh probe fluorescence polarization; hit rate 0.33% among 300,000;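 active = inhibition above the screen mean inhibition plus 3 SD, computed separately per campaign, cut at about 18% in these data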;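 note: inhibitors lower polarization as less probe binds the enzyme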
LYPLA1 inh – counter-screen for PME1 inhibitors: inhibitors of human LYPLA1; AID 2174; inhibition, % at 5.9 µM; hit rate 0.16% among 320,000; O75608; recombinant LYPLA1, FP-Rh probe fluorescence polarization;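 active = inhibition above the mean of all tested compounds plus 3 SD, set per campaign, cut at about 14% in these data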;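 note: inhibitors block serine hydrolase probe labeling of LYPLA1 so polarization falls; 0% = enzyme with DMSO and 100% = wells lacking LYPLA1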
Fam108b confirm – Fam108b (mouse) hydrolase inhibition, confirmation assay; AID 1978; inhibition, % at 9.51 µM; recombinant Fam108b, FP-Rh probe fluorescence polarization; shares compounds with Fam108B inh; hit rate 44% among 930;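 active = inhibition above a limit from the primary screen, the mean over all compounds plus 3 SD, cut at about 19% in these data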;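 note: 0% = median of active Fam108b wells and 100% = catalytically dead S170A mutant; inhibitors free the probe so polarization falls as inhibition rises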
Fam108b ABPP HTS – mouse ABHD17B inhibition; AID 588649; shares compounds with Fam108B inh; hit rate 44% among 260; inhibition, % at 20 µM; recombinant Fam108b, gel-based ABPP, fluorophosphonate probe; in the data active = inhibition above about 40%
Active calls of the source: *; x = no result shown.

SMILES	LYPLA2 counter	procasp3 activ	PME-1 primary	proCasp7 act	Fam108B inh	LYPLA1 inh	Fam108b confirm	others
O=C(Nc1ccc(Oc2ccc(NC(=O)Nc3ccccc3Cl)cc2)cc1)Nc1ccccc1Cl	-5.2	0.0	-6.9	9.8	58.0*	-0.6	58.7*	Fam108b ABPP HTS=0.0
O=C1c2cccc3c([N+](=O)[O-])ccc(c23)C(=O)N1c1ccc(Cl)cn1	-6.3	-4.4	27.6*	-7.5	7.3	-10.0	x
Cc1ccc2nc3n(c(=O)c2c1)-c1ccc(Cl)cc1C(=O)NC3CC(C)C (stereo not given)	x	-6.5	x	0.9	x	x	x
O=C(NCC(c1ccc(F)cc1)N1CCOCC1)c1nn(-c2ccccc2)c(=O)c2ccccc12 (stereo not given)	-5.3	0.8	-5.5	7.9	x	-3.1	x
O=S(=O)(Nc1ccc(-c2csc(-c3ccccc3)n2)cc1)c1ccccc1	-38.2	-1.4	-46.7	1.4	-27.0	-12.8	x
O=C(O)CN1C(=O)/C(=C\c2cccc(OCc3ccccc3F)c2)SC1=S	-0.1	-11.4	0.0	-16.4	4.1	0.1	x
COc1cc2cc(C(=O)N/N=C/c3ccccc3Cl)[nH]c2cc1OC	0.0	2.1	-2.6	11.6	32.3*	2.5	29.9*
COc1cc(/C=C2/C(=O)c3cccc([N+](=O)[O-])c3C2=O)c(Br)cc1O	4.4	-14.8	31.7*	-17.8	26.7*	1.2	40.1*	Fam108b ABPP HTS=45.0*
CCCCN(Cc1ccco1)S(=O)(=O)c1csc(C(N)=O)c1	-5.2	-6.6	3.4	-9.8	-5.6	0.5	x
COc1cccc(/C=N/NC(=O)c2cc3c(OC)ccc(OC)c3[nH]2)c1O	5.1	-10.4	42.2*	-17.1	27.4*	-1.3	13.9
COc1ccc(CCNC(=O)CCOc2ccc(C)cc2)cc1OC	1.8	3.2	3.4	1.1	4.2	2.3	x
CC(=O)c1ccc(NC(=O)Nc2ccc3c(c2)N(C)C(=O)CS3)cc1	-18.1	-1.7	-9.8	3.0	11.8	-20.4	x
COc1ccc(-c2sc(Nc3ccc(F)c(F)c3F)nc2CCC(=O)NN)cc1	4.2	-4.4	29.7*	-6.0	7.1	-4.0	x
Cc1ccc2c(c1C)NC(C(=O)O)C1CC=CC21 (stereo not given)	9.2	-1.3	-2.7	-3.2	22.7*	-2.8	7.8
CCOC(=O)c1[nH]c2ccc(F)cc2c1NC(=O)c1cc(OC)c(OC)c(OC)c1	3.7	-1.4	-0.9	-1.5	8.4	-3.7	x
S=c1sc2c(N3CCN(Cc4ccccc4)CC3)ncnc2n1-c1ccccc1	-0.6	-4.6	-1.7	10.6	0.6	-0.1	x
Cc1ccc(-c2nnc(NC3CCCC3)s2)cc1	6.8	2.6	8.0	-6.5	1.4	6.1	x
COc1ccc(-c2cnnc(N/N=C/c3ccc(O)c(O)c3)n2)cc1	-14.6	4.4	29.0*	2.8	12.1	-8.1	x
O=C(CSc1nc2nn(-c3ccccc3)c(=O)c-2c2n1CCCCC2)Nc1cccc(F)c1	x	10.6	x	-3.5	x	x	x
N#Cc1c(SCC(=O)Nc2nncs2)sc2c(O)cc(=O)[nH]c12	-1.6	-20.4	-34.7	-17.3	32.4*	-8.5	5.8
CCCCOn1c(C)c(C(=O)OCC)c2c3no[n+]([O-])c3ccc21	0.3	2.7	-4.9	-9.0	0.3	-0.4	x
Cc1ccccc1Nc1cc2ccccc2c(=O)[nH]1	5.9	-1.6	15.6	0.8	21.0*	1.3	18.8*
O=C(CN1C(=O)c2ccccc2C1=O)N1CCN=C1c1ccccc1	3.9	2.6	-4.5	8.7	-0.1	3.9	x
O=C(O)c1ccc(N/N=C/c2ccc(-c3cc(Cl)ccc3Cl)o2)cc1	6.9	-13.4	13.5	-36.0	22.2*	2.5	3.6
NC(=O)c1ccc(N2CCN(c3ccc(O)cc3)CC2)c([N+](=O)[O-])c1	31.5*	-13.1	-0.7	-17.1	4.6	9.3	x
